Test results taken from ChEMBL document CHEMBL4334487, “Cytotoxic Microcolin Lipopeptides from the Marine Cyanobacterium Moorea producens” (J Nat Prod, 2019).

Tested on: NCI-H460
Experiment: Cytotoxicity against human NCI-H460 cells assessed as reduction in cell viability incubated for 48 hrs by MTT assay
Format: functional, cell-based
Settings: NCI-H460, 48 h
In short: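 H-460 non-small-cell lung carcinoma cells in RPMI-1640 with 10% FBS and 1% penicillin/streptomycin, used within 28 passages per frozen batch. Seeded at 3.33 × 10^4 cells/mL, adhered 24 h, then treated 48 h. Ten concentrations from 30 μM down by 0.3164-fold serial dilution; 1% DMSO negative control, doxorubicin positive control.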

**Q.** How did the IC50 turn out when CCCC[C@@H](C)C[C@@H](C)C(=O)N(C)[C@@H](CC(C)C)C(=O)N[C@H](C(=O)N(C)[C@H](C(=O)N1CCC[C@H]1C(=O)N1C(=O)CC[C@@H]1C)C(C)C)[C@@H](C)OC(C)=O was run?
**A.** 5000 nM

**Q.** Which IC50 does the source give for CCCC[C@@H](C)C[C@@H](C)C(=O)N(C)[C@@H](CC(C)C)C(=O)N[C@H](C(=O)N(C)[C@H](C(=O)N1C[C@@H](O)C[C@H]1C(=O)O)C(C)C)[C@@H](C)OC(C)=O here?
**A.** 510 nM

**Q.** For CCCC[C@@H](C)C[C@@H](C)C(=O)N(C)[C@@H](C=C(C)C)C(=O)N[C@H](C(=O)N(C)[C@H](C(=O)N1C[C@@H](O)C[C@H]1C(=O)N1C(=O)C=C[C@@H]1C)C(C)C)[C@@H](C)OC(C)=O, which IC50 is on record?
**A.** 37 nM

**Q.** Which IC50 does the source give for CCCC[C@@H](C)C[C@@H](C)C(=O)N(C)[C@@H](CC(C)C)C(=O)N[C@H](C(=O)N[C@H](C(=O)N1CCC[C@H]1C(=O)N1C(=O)C=C[C@@H]1C)C(C)C)[C@@H](C)OC(C)=O here?
**A.** 69 nM

**Q.** Which IC50 does the source give for CCCC[C@@H](C)C[C@@H](C)C(=O)N(C)[C@@H](CC(C)C)C(=O)N[C@H](C(=O)N(C)[C@H](C(=O)N1CCC[C@H]1C(=O)N1C(=O)C=C[C@@H]1C)C(C)C)[C@@H](C)O here?
**A.** 650 nM

**Q.** For CCCC[C@@H](C)C[C@@H](C)C(=O)N(C)[C@@H](CC(C)C)C(=O)N[C@H](C(=O)N(C)[C@H](C(=O)N1C[C@@H](O)C[C@H]1C(=O)N1C(=O)C=C[C@@H]1C)C(C)C)[C@@H](C)O, which IC50 is on record?
**A.** 75 nM

**Q.** CCCC[C@@H](C)C[C@@H](C)C(=O)N(C)[C@@H](CC(C)C)C(=O)N[C@H](C(=O)N(C)[C@H](C(=O)N1C[C@@H](O)C[C@H]1C(=O)N1C(=O)CC[C@@H]1C)C(C)C)[C@@H](C)OC(C)=O was tested. Which IC50 did it give?
**A.** 2800 nM

**Q.** For CCCC[C@@H](C)C[C@@H](C)C(=O)N(C)[C@@H](CC(C)C)C(=O)N[C@H](C(=O)N(C)[C@H](C(=O)N1C[C@@H](O)C[C@H]1C(=O)N1C(=O)C=C[C@@H]1C)C(C)C)[C@@H](C)OC(C)=O, which IC50 is on record?
**A.** 6 nM

**Q.** Which IC50 does the source give for CCCCCC[C@@H](C)C(=O)N(C)[C@@H](CC(C)C)C(=O)N[C@H](C(=O)N(C)[C@H](C(=O)N1C[C@@H](O)C[C@H]1C(=O)N1C(=O)C=C[C@@H]1C)C(C)C)[C@@H](C)OC(C)=O here?
**A.** 47 nM

**Q.** How did the IC50 turn out when CCCC[C@@H](C)C[C@@H](C)C(=O)N(C)[C@@H](C=C(C)C)C(=O)N[C@H](C(=O)N(C)[C@H](C(=O)N1C[C@@H](O)C[C@H]1C(=O)N1C(=O)C=C[C@@H]1C)C(C)C)[C@@H](C)O was run?
**A.** 160 nM

**Q.** For CCCC[C@@H](C)C[C@@H](C)C(=O)N(C)[C@@H](CC(C)C)C(=O)N[C@H](C(=O)N(C)[C@H](C(=O)N1CCC[C@H]1C(=O)N1C(=O)C=C[C@@H]1C)C(C)C)[C@@H](C)OC(C)=O, which IC50 is on record?
**A.** 910 nM

**Q.** CCCC[C@@H](C)C[C@@H](C)C(=O)N(C)[C@@H](CC(C)C)C(=O)N[C@H](C(=O)N(C)[C@H](C(=O)N1CCC[C@H]1C(=O)N1C(=O)CC[C@@H]1C)C(C)C)[C@@H](C)O was tested. Which IC50 did it give?
**A.** > 30000 nM

**Q.** For CCCCCC[C@@H](C)C(=O)N(C)[C@@H](CC(C)C)C(=O)N[C@H](C(=O)N(C)[C@H](C(=O)N1CCC[C@H]1C(=O)N1C(=O)C=C[C@@H]1C)C(C)C)[C@@H](C)OC(C)=O, which IC50 is on record?
**A.** 550 nM

**Q.** With COc1cccc2c1C(=O)c1c(O)c3c(c(O)c1C2=O)C[C@@](O)(C(=O)CO)C[C@@H]3O[C@H]1C[C@H](N)[C@H](O)[C@H](C)O1 [DOXORUBICIN] as the compound, how does the IC50 read?
**A.** 180 nM

**Q.** How did the IC50 turn out when CCCC[C@@H](C)C[C@@H](C)C(=O)N(C)[C@@H](C=C(C)C)C(=O)N[C@H](C(=O)N(C)[C@H](C(=O)N1CCC[C@H]1C(=O)N1C(=O)C=C[C@@H]1C)C(C)C)[C@@H](C)OC(C)=O was run?
**A.** 1000 nM

**Q.** For CCCC[C@@H](C)C[C@@H](C)C(=O)N(C)[C@@H](CC(C)C)C(=O)N[C@H](C(=O)N(C)[C@H](C(=O)N1C[C@@H](O)C[C@H]1C(=O)N1C(=O)CC[C@@H]1C)C(C)C)[C@@H](C)O, which IC50 is on record?
**A.** 2000 nM

**Q.** With CCCC[C@@H](C)C[C@@H](C)C(=O)N(C)[C@@H](CC(C)C)C(=O)N[C@H](C(=O)N(C)[C@H](C(=O)N1C[C@@H](O)C[C@H]1C(=O)N1C(=O)C=C[C@@H]1C)C(C)C)[C@@H](C)OC(=O)CC as the compound, how does the IC50 read?
**A.** 200 nM
